Values after ≈ are worked out from the molar mass of the structure shown.
Tests used:
[1] = Cytotoxicity against human macrophages assessed as cell viability after 24 hrs by MTT assay; assay type: cell-based, Macrophage
Method in brief: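 Human macrophages in DMEM with 10% FBS and antimycotic, 1.8×10⁴ cells/well. Exposed to 160, 40, 10, 2.5 and 0.25 µg/mL compound (added in 10% DMSO) for 24 h at 37 °C, 5% CO₂. MTT (2.5 mg/mL) added for a further 4 h, formazan dissolved in DMSO.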

Bacillus thuringiensis = assay: Antibacterial activity against Bacillus thuringiensis assessed as survival after 24 hrs by MTT assay; assay type: functional, organism-based
Method in brief: (§1)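 Broth microdilution in Mueller-Hinton broth. Cells grown to mid-log phase, diluted 10000-fold, and 10⁶ to 10⁷ CFU inoculated per well. Incubated 37 °C for 24 h. Drug-containing medium then added to final 40, 10, 2.5 and 0.25 µg/mL. After 12 h, MTT in PBS added; 4 h later medium discarded and formazan dissolved in DMSO. A490 read; at least three replicates.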

Bacillus subtilis = assay: Antibacterial activity against Bacillus subtilis assessed as survival after 24 hrs by MTT assay; assay type: functional, organism-based; method in brief: as §1
Pseudomonas aeruginosa = assay: Antibacterial activity against Pseudomonas aeruginosa assessed as survival after 24 hrs by MTT assay; assay type: functional, organism-based; method in brief: as §1
Escherichia coli = assay: Antibacterial activity against Escherichia coli assessed as survival after 24 hrs by MTT assay; assay type: functional, organism-based; method in brief: as §1
[2] = Inhibition of Escherichia coli FabH overexpressed in Escherichia coli DH10B using holo-ACP as substrate after 1 min
Method in brief: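 Enzyme was purified by Ni-NTA with imidazole gradient elution and stored in 20 mM Tris pH 7.6, 100 mM NaCl, 1 mM DTT, 20% glycerol. Reaction: 0.5 nM E. coli FabH, 20 mM Na₂HPO₄ pH 7.0, 0.5 mM DTT, 0.25 mM MgCl₂, 2.5 µM holo-ACP, preincubated 1 min. Started with acetyl-CoA, NADH and NADPH mix; ran 19 min. Stopped with ice-cold TCA; ³H incorporation in pellet counted by liquid scintillation. Inhibitors added from DMSO stock, final DMSO ≤2%; IC50 determined.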

[3] = Cytotoxicity against human macrophages assessed as morphological changes at 2.5 to 160 ug/mL after 24 hrs by phase contrast microscopic analysis; assay type: cell-based; conditions: macrophage
Method in brief: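 Human macrophages exposed for 24 h to 2.5, 10, 40 and 160 µg/mL, Giemsa-stained and examined by phase contrast microscopy. Morphology compared with untreated control cells. The minimum cytotoxic concentration is the level causing a microscopically detectable alteration of normal cell morphology.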

SMILES: CC(O)Cn1c([N+](=O)[O-])cnc1/C=C/c1ccccc1 (centres undefined)
- CC50 at 24 h [1]: 1.5 µM
- IC50 (Bacillus thuringiensis): 45.6 µg/mL (≈ 167 µM)
- IC50 (Bacillus subtilis): 78.9 µg/mL (≈ 289 µM)
- IC50 (Pseudomonas aeruginosa): 28 µg/mL (≈ 102 µM)
- IC50 (Escherichia coli): > 200 µg/mL

SMILES: COc1ccc(/C=C/c2ncc([N+](=O)[O-])n2CC(C)O)cc1 (centres undefined)
- CC50 at 24 h [1]: 0.56 µM
- IC50 (Bacillus thuringiensis): 13.6 µg/mL (≈ 44.8 µM)
- IC50 [2]: 9.5 µM
- IC50 (Bacillus subtilis): 12.3 µg/mL (≈ 40.6 µM)
- IC50 (Pseudomonas aeruginosa): 42.8 µg/mL (≈ 141 µM)
- IC50 (Escherichia coli): 46.1 µg/mL (≈ 152 µM)

SMILES: CC(O)Cn1c([N+](=O)[O-])cnc1/C=C/c1ccc(Br)cc1 (centres undefined)
- CC50 at 24 h [1]: 0.55 µM
- IC50 (Bacillus thuringiensis): 56.2 µg/mL (≈ 160 µM)
- IC50 (Bacillus subtilis): 38 µg/mL (≈ 108 µM)
- IC50 (Pseudomonas aeruginosa): 15.2 µg/mL (≈ 43.2 µM)
- IC50 (Escherichia coli): 50.8 µg/mL (≈ 144 µM)

SMILES: CC(O)Cn1c([N+](=O)[O-])cnc1/C=C/c1cccc(F)c1 (centres undefined)
- CC50 at 24 h [1]: 1.03 µM
- IC50 (Bacillus thuringiensis): 79.2 µg/mL (≈ 272 µM)
- IC50 [2]: 8.9 µM
- IC50 (Bacillus subtilis): 11.8 µg/mL (≈ 40.5 µM)
- IC50 (Pseudomonas aeruginosa): 15 µg/mL (≈ 51.5 µM)
- IC50 (Escherichia coli): 120 µg/mL (≈ 412 µM)

SMILES: CC(O)Cn1c([N+](=O)[O-])cnc1/C=C/c1ccc(Cl)cc1 (centres undefined)
- CC50 at 24 h [1]: 0.98 µM
- IC50 (Bacillus thuringiensis): 52.5 µg/mL (≈ 171 µM)
- IC50 (Bacillus subtilis): 79.5 µg/mL (≈ 258 µM)
- IC50 (Pseudomonas aeruginosa): 17.6 µg/mL (≈ 57.2 µM)
- IC50 (Escherichia coli): 102 µg/mL (≈ 331 µM)

SMILES: CC(O)Cn1c([N+](=O)[O-])cnc1/C=C/c1ccc(F)cc1 (centres undefined)
- CC50 at 24 h [1]: 0.42 µM
- IC50 (Bacillus thuringiensis): 28.1 µg/mL (≈ 96.5 µM)
- IC50 (Bacillus subtilis): 47.1 µg/mL (≈ 162 µM)
- IC50 (Pseudomonas aeruginosa): 24.2 µg/mL (≈ 83.1 µM)
- IC50 (Escherichia coli): 45.3 µg/mL (≈ 156 µM)

SMILES: CC(O)Cn1c([N+](=O)[O-])cnc1/C=C/c1cccc(Cl)c1 (centres undefined)
- CC50 at 24 h [1]: 0.52 µM
- IC50 (Bacillus thuringiensis): 21.4 µg/mL (≈ 69.5 µM)
- IC50 (Bacillus subtilis): 55.3 µg/mL (≈ 180 µM)
- IC50 (Pseudomonas aeruginosa): 35 µg/mL (≈ 114 µM)
- IC50 (Escherichia coli): 86.7 µg/mL (≈ 282 µM)

SMILES: COc1ccccc1/C=C/c1ncc([N+](=O)[O-])n1CC(C)O (centres undefined)
- CC50 at 24 h [1]: 0.48 µM
- IC50 (Bacillus thuringiensis): 19.1 µg/mL (≈ 63 µM)
- IC50 (Bacillus subtilis): 10.5 µg/mL (≈ 34.6 µM)
- IC50 (Pseudomonas aeruginosa): 83.8 µg/mL (≈ 276 µM)
- IC50 (Escherichia coli): 78.6 µg/mL (≈ 259 µM)

SMILES: CC(O)Cn1c([N+](=O)[O-])cnc1/C=C/c1ccc([N+](=O)[O-])cc1 (centres undefined)
- CC50 at 24 h [1]: 0.41 µM
- IC50 (Bacillus thuringiensis): 11.7 µg/mL (≈ 36.8 µM)
- IC50 [2]: 4.6 µM
- IC50 (Bacillus subtilis): 32.5 µg/mL (≈ 102 µM)
- IC50 (Pseudomonas aeruginosa): 5.9 µg/mL (≈ 18.5 µM)
- IC50 (Escherichia coli): 36.8 µg/mL (≈ 116 µM)

SMILES: COc1cccc(/C=C/c2ncc([N+](=O)[O-])n2CC(C)O)c1 (centres undefined)
- CC50 at 24 h [1]: 1.3 µM
- IC50 (Bacillus thuringiensis): 56.2 µg/mL (≈ 185 µM)
- IC50 (Bacillus subtilis): 25.7 µg/mL (≈ 84.7 µM)
- IC50 (Pseudomonas aeruginosa): 6.7 µg/mL (≈ 22.1 µM)
- IC50 (Escherichia coli): 181 µg/mL (≈ 595 µM)

SMILES: CC(O)Cn1c([N+](=O)[O-])cnc1/C=C/c1cccc(Br)c1 (centres undefined)
- CC50 at 24 h [1]: 0.62 µM
- IC50 (Bacillus thuringiensis): 8.2 µg/mL (≈ 23.3 µM)
- IC50 [2]: 10.8 µM
- IC50 (Bacillus subtilis): 15.3 µg/mL (≈ 43.4 µM)
- IC50 (Pseudomonas aeruginosa): 30.9 µg/mL (≈ 87.7 µM)
- IC50 (Escherichia coli): 45.4 µg/mL (≈ 129 µM)

SMILES: CC(O)Cn1c([N+](=O)[O-])cnc1/C=C/c1ccccc1F (centres undefined)
- CC50 at 24 h [1]: 1.41 µM
- IC50 (Bacillus thuringiensis): 60.3 µg/mL (≈ 207 µM)
- IC50 (Bacillus subtilis): 3.4 µg/mL (≈ 11.7 µM)
- IC50 (Pseudomonas aeruginosa): 39.4 µg/mL (≈ 135 µM)
- IC50 (Escherichia coli): 72.7 µg/mL (≈ 250 µM)

SMILES: CC(O)Cn1c([N+](=O)[O-])cnc1/C=C/c1ccccc1Cl (centres undefined)
- CC50 at 24 h [1]: 0.48 µM
- IC50 [2]: 11.5 µM
- IC50 (Bacillus subtilis): 7.5 µg/mL (≈ 24.4 µM)
- IC50 (Pseudomonas aeruginosa): 15.4 µg/mL (≈ 50 µM)
- IC50 (Escherichia coli): 56.3 µg/mL (≈ 183 µM)

SMILES: Cc1ccc(/C=C/c2ncc([N+](=O)[O-])n2CC(C)O)cc1 (centres undefined)
- CC50 at 24 h [1]: 0.86 µM
- IC50 (Bacillus thuringiensis): 8.6 µg/mL (≈ 29.9 µM)
- IC50 [2]: 78.8 µM
- IC50 (Bacillus subtilis): 8.9 µg/mL (≈ 31 µM)
- IC50 (Pseudomonas aeruginosa): 22.8 µg/mL (≈ 79.4 µM)
- IC50 (Escherichia coli): 111 µg/mL (≈ 388 µM)

SMILES: CC(O)Cn1c([N+](=O)[O-])cnc1/C=C/c1c(F)cccc1Cl (centres undefined)
- CC50 at 24 h [1]: 0.71 µM
- IC50 (Bacillus thuringiensis): 6.1 µg/mL (≈ 18.7 µM)
- IC50 (Bacillus subtilis): 112 µg/mL (≈ 343 µM)
- IC50 (Pseudomonas aeruginosa): 5.7 µg/mL (≈ 17.5 µM)
- IC50 (Escherichia coli): 119 µg/mL (≈ 365 µM)

SMILES: CC(O)Cn1c([N+](=O)[O-])cnc1/C=C/c1ccc(Cl)cc1Cl (centres undefined)
- CC50 at 24 h [1]: 0.81 µM
- IC50 (Bacillus thuringiensis): 18.8 µg/mL (≈ 54.9 µM)
- IC50 (Bacillus subtilis): 58.1 µg/mL (≈ 170 µM)
- IC50 (Pseudomonas aeruginosa): 8.7 µg/mL (≈ 25.4 µM)
- IC50 (Escherichia coli): 111 µg/mL (≈ 325 µM)

SMILES: CC(O)Cn1c([N+](=O)[O-])cnc1/C=C/c1ccc(N(C)C)cc1 (centres undefined)
- CC50 at 24 h [1]: 0.68 µM
- IC50 (Bacillus thuringiensis): > 200 µg/mL
- IC50 (Bacillus subtilis): 56.5 µg/mL (≈ 179 µM)
- IC50 (Pseudomonas aeruginosa): 75 µg/mL (≈ 237 µM)
- IC50 (Escherichia coli): 108 µg/mL (≈ 342 µM)

SMILES: CC(O)Cn1c([N+](=O)[O-])cnc1/C=C/c1cccc([N+](=O)[O-])c1 (centres undefined)
- CC50 at 24 h [1]: 0.43 µM
- IC50 (Bacillus thuringiensis): 20.6 µg/mL (≈ 64.7 µM)
- IC50 [2]: 5.1 µM
- IC50 (Bacillus subtilis): 31.1 µg/mL (≈ 97.7 µM)
- IC50 (Pseudomonas aeruginosa): 32.7 µg/mL (≈ 103 µM)
- IC50 (Escherichia coli): 38.8 µg/mL (≈ 122 µM)

SMILES: CC(O)Cn1c([N+](=O)[O-])cnc1/C=C/c1ccccc1Br (centres undefined)
- CC50 at 24 h [1]: 0.49 µM
- IC50 (Bacillus thuringiensis): 11.4 µg/mL (≈ 32.4 µM)
- IC50 (Bacillus subtilis): 6 µg/mL (≈ 17 µM)
- IC50 (Pseudomonas aeruginosa): 11.1 µg/mL (≈ 31.5 µM)
- IC50 (Escherichia coli): 63.6 µg/mL (≈ 181 µM)

SMILES: CC(O)Cn1c([N+](=O)[O-])cnc1/C=C/c1ccccc1[N+](=O)[O-] (centres undefined)
- Activity [3]: Non-toxic
- CC50 at 24 h [1]: 1.09 µM
- IC50 (Bacillus thuringiensis): 72.9 µg/mL (≈ 229 µM)
- IC50 [2]: 11 µM
- IC50 (Bacillus subtilis): 12.3 µg/mL (≈ 38.6 µM)
- IC50 (Pseudomonas aeruginosa): 7.4 µg/mL (≈ 23.2 µM)
- IC50 (Escherichia coli): 40.3 µg/mL (≈ 127 µM)

SMILES: CC(O)Cn1c([N+](=O)[O-])cnc1/C=C/c1ccc2ccccc2c1 (centres undefined)
- CC50 at 24 h [1]: 0.79 µM
- IC50 (Bacillus thuringiensis): 52.2 µg/mL (≈ 161 µM)
- IC50 [2]: 43.2 µM
- IC50 (Bacillus subtilis): 23.5 µg/mL (≈ 72.7 µM)
- IC50 (Pseudomonas aeruginosa): 42.1 µg/mL (≈ 130 µM)
- IC50 (Escherichia coli): 108 µg/mL (≈ 335 µM)

SMILES: NC[C@H]1O[C@H](O[C@H]2[C@H](O)[C@@H](O[C@H]3O[C@H](CO)[C@@H](O)[C@H](N)[C@H]3O)[C@H](N)C[C@@H]2N)[C@H](O)[C@@H](O)[C@@H]1O [KANAMYCIN]
- IC50 (Bacillus thuringiensis): 9.5 µg/mL (≈ 19.6 µM)
- IC50 [2]: 6.3 µM
- IC50 (Bacillus subtilis): 8.9 µg/mL (≈ 18.4 µM)
- IC50 (Pseudomonas aeruginosa): 6.8 µg/mL (≈ 14 µM)
- IC50 (Escherichia coli): 47.3 µg/mL (≈ 97.6 µM)

Source: ChEMBL document CHEMBL2401707, “Potentiating 1-(2-hydroxypropyl)-2-styryl-5-nitroimidazole derivatives against antibacterial agents: design, synthesis and biology analysis” (Eur J Med Chem, 2013)
